Consider 4 compounds from ChEMBL document CHEMBL4433212, “First-of-its-kind STARD3 Inhibitor: In Silico Identification and Biological Evaluation as Anticancer Agent” (ACS Med Chem Lett, 2019).

Active and inactive are the calls of the source. The rule behind the calls is not given here.

In data set [1] the target is T1, StAR-related lipid transfer protein 3 (Homo sapiens, UniProt Q14849).
T1 sequence (Q14849 whole entry): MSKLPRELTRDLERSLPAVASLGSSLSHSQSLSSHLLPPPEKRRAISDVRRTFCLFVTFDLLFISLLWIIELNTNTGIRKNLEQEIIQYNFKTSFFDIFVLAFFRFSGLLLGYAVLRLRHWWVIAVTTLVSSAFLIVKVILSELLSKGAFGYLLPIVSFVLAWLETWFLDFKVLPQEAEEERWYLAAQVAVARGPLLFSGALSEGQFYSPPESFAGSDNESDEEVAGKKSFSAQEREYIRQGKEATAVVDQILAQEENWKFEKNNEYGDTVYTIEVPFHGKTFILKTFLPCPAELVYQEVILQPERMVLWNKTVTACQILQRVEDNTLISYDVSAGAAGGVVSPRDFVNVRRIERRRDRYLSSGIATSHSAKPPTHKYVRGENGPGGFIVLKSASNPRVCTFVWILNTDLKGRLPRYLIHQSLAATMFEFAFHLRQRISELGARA
The experiment in a line: Inhibition of recombinant human His-tagged StAR-related lipid transfer protein 3 START domain expressed in Escherichia coli BL21(DE3) cells assessed as reduction of protein interaction with cholesterol using 3-hexanoyl-NBD Cholesterol as substrate incubated for 5 mins by competition binding fluorescent assay. An outline of the steps:
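Competition binding fluorescent assay of cholesterol binding to STARD3, adapted from Tsujishita and Hurley; STARD3 used at 5 μM, selected from a binding titration curve as giving 55.9% completely bound state; IC50 determined.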

Data set [2] deals with MCF7. In words: Antiproliferative activity against human MCF7 cells after 96 hrs by Cell Titer-Glo based luminescence assay. The data set is classed as functional. The settings on record: MCF7, 96 h.
In data set [3] the test system is MDA-MB-231. The experiment in a line: Antiproliferative activity against human MDA-MB-231 after 96 hrs by Cell Titer-Glo based luminescence assay. The data set is classed as functional. The settings on record: MDA-MB-231, 96 h.
In data set [4] the test system is HCT-116. In words: Antiproliferative activity against human HCT116 cells after 96 hrs by Cell Titer-Glo based luminescence assay. The data set is classed as functional. Particulars: HCT-116, 96 h. (In general: ATP-based viability assays read luminescence as a measure of living cells.)
In data set [5] the test system is MCF7. The experiment in a line: Anticlonogenic activity against human MCF7 cells assessed as reduction in cell proliferation after 10 days with replacement of medium for every 3 days by crystal violet staining based visual analysis. The data set is classed as functional. An outline of the steps:
(§1)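 MCF7, MDA-MB-231 and HCT-116 cells treated with a range of inhibitor concentrations, grown until colonies became visible; colony forming efficiency scored by visual inspection.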

Data set [6] deals with MDA-MB-231. In words: Anticlonogenic activity against human MDA-MB-231 cells assessed as reduction in cell proliferation after 10 days with replacement of medium for every 3 days by crystal violet staining based visual analysis. The data set is classed as functional. An outline of the steps: as §1
The subject of data set [7] is HCT-116. In words: Anticlonogenic activity against human HCT116 cells assessed as reduction in cell proliferation after 10 days with replacement of medium for every 3 days by crystal violet staining based visual analysis. The data set is classed as functional. An outline of the steps:
as §1

Data set [8] has as its target T2, StAR-related lipid transfer protein 3 (Mus musculus) (UniProt Q61542).
T2 sequence (whole entry): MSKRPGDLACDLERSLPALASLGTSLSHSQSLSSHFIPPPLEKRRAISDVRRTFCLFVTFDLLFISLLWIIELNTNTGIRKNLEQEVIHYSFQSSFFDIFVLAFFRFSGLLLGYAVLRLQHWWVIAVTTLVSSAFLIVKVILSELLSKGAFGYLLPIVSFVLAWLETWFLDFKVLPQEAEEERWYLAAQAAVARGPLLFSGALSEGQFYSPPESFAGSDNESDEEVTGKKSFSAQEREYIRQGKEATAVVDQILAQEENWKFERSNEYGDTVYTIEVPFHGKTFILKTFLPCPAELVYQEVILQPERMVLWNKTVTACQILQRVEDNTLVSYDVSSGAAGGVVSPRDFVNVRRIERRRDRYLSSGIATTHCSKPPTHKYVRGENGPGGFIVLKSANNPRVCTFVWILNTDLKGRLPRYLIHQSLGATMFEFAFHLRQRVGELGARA
The experiment in a line: Induction of STARD3 degradation in cycloheximide treated mouse NIH/3T3 cells at 100 uM incubated for 24 hrs followed by addition of cycloheximide and measured after 12 hrs by Western blot analysis. An outline of the steps:
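NIH3T3 fibroblasts pretreated with 100 μM inhibitor for 24 h, then given cycloheximide 10 μg/mL and harvested at timed points (hours); STARD3 protein followed by Western blot to track degradation kinetics.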

The subject of the next data set is NIH3T3. In words: Effect on STARD3 mRNA level in mouse NIH/3T3 cells at 0 to 100 uM incubated for 48 hrs by RT-PCR method. The data set is classed as ADME, cell-based. Particulars: nih3t3, 48 h. An outline of the steps: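 NIH3T3 fibroblasts exposed to two inhibitor concentrations for 48 h; STARD3 mRNA level then measured.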
In data set [9] the target is T3, StAR-related lipid transfer protein 3 (Homo sapiens) (UniProt Q14849).
T3 sequence (whole entry): T1 sequence (Q14849 whole entry)
In words: Inhibition of STARD3 in human MDA-MB-231 cells assessed as increase in FAK protein level at 100 uM incubated for 24 hrs by Western blot analysis. The data set is classed as cell-based. An outline of the steps:
(§2)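 MDA-MB-231 cells treated with 100 μM inhibitor for 24 and 48 h; total FAK and pTyr397-FAK levels assessed by Western blot against untreated cells.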
On the technique in general: In western blotting, separated proteins are transferred to a membrane and probed.

Data set [10] addresses T3, StAR-related lipid transfer protein 3 (Homo sapiens). The experiment in a line: Inhibition of STARD3 in human MDA-MB-231 cells assessed as increase in FAK protein level at 100 uM incubated for 48 hrs by Western blot analysis. The data set is classed as cell-based. An outline of the steps:
as §2

Data set [11] shares this target. In words: Inhibition of STARD3 in human MDA-MB-231 cells assessed as increase in phosphorylated FAK protein level at Tyr397 residue at 100 uM incubated for 24 hrs by Western blot analysis. The data set is classed as cell-based. An outline of the steps: as §2
Data set [12] shares this target. The experiment in a line: Inhibition of STARD3 in human MDA-MB-231 cells assessed as increase in phosphorylated FAK protein level at Tyr397 residue at 100 uM incubated for 48 hrs by Western blot analysis. The data set is classed as cell-based. An outline of the steps: as §2

As usually defined, the IC50 is the concentration at which inhibition is half-maximal.

As for `O=c1nc(/C=C/c2ccc(O)c([N+](=O)[O-])c2)[nH]c2c1CCN(Cc1ccccc1)C2`, the half-inhibitory concentration (IC50) in [1] came out at 35 µM; with MCF7 [2] it was 106 µM; in the data set with MDA-MB-231 [3] it was 49.7 µM; in the data set on HCT-116 [4], 70.7 µM. Further, the Activity entry in the data set with MCF7 [5] is “Dose-dependent effect”; in the data set on MDA-MB-231 [6] it was “Dose-dependent effect”; in the data set with HCT-116 [7] it was “Dose-dependent effect”; in the data set on NIH3T3, “Non-Toxic”. Moreover, the result in data set [8] was Active. For the same compound, the inhibition entry in data set [9], in data set [10], in data set [11] and in data set [12] was “Active” in each case.

For the compound `O=C(/C=C/c1ccccc1F)Nc1ccc(N2CCNC(=O)C2)c(Cl)c1`, the IC50 in data set [1] was greater than 100 µM.

Consider `O=C(COC(=O)c1ccc(-c2ccc(O)cc2)cc1)NCc1ccc(F)cc1`, for which, in data set [1], the IC50 is greater than 100 µM.

In the case of `O=C1CN(c2ccc(NC(=O)c3csc(-c4cccc(Cl)c4)n3)cn2)CCN1`, in data set [1], the 50% inhibitory concentration (IC50) was greater than 100 µM.
